Laboratory results reported in ChEMBL document CHEMBL4007402 (J Med Chem, 2017).

Legend:
[1] = Growth inhibition of mouse BAF3 cells after 72 hrs by CellTiter-Glo or CCK-8 assay; format: cell-based
In short: (§1)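 Isogenic murine BaF3 cells transformed with TEL-fused kinases, whose proliferation depends on the fused kinase, were used. Parental BaF3 cells served as the general selectivity counter-screen. The anti-proliferative read-out was reported as GI50.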

[2] = target: Mast/stem cell growth factor receptor Kit (Homo sapiens) (UniProt P10721); assay: Inhibition of recombinant TEL-fused c-KIT (unknown origin) expressed in mouse BAF3 cells assessed as growth inhibition after 72 hrs by CellTiter-Glo or CCK-8 assay; format: cell-based; in short: as §1
Mast/stem cell growth factor receptor Kit (Homo sapiens), sequence (P10721 whole entry, the tested form may be a part): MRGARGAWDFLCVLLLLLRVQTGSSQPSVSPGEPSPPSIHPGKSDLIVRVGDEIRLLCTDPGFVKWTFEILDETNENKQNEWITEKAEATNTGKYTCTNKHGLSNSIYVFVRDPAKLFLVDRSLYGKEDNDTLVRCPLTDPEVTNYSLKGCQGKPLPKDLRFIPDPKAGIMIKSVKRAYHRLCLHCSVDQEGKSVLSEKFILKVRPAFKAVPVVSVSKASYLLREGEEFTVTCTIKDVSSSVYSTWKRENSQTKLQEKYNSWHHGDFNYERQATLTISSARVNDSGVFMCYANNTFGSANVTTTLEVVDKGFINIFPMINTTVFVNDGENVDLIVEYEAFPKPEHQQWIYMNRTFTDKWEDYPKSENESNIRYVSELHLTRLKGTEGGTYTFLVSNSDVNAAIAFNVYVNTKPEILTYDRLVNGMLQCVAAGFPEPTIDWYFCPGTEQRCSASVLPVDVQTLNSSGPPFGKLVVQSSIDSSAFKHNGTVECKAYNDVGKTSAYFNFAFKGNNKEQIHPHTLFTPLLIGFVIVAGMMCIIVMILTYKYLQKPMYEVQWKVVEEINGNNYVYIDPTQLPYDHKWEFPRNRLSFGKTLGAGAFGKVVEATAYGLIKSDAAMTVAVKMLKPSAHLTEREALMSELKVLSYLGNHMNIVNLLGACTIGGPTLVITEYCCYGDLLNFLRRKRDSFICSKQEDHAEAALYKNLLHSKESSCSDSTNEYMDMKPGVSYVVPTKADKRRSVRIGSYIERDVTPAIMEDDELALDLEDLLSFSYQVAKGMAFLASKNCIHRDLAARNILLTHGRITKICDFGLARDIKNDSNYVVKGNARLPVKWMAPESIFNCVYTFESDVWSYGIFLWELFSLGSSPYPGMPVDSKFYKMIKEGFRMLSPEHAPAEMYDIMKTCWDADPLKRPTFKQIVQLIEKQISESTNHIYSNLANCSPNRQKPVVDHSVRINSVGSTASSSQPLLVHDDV

[3] = target: Tyrosine-protein kinase ABL1 (Homo sapiens) (UniProt P00519); assay: Inhibition of recombinant TEL-fused ABL (unknown origin) expressed in mouse BAF3 cells assessed as growth inhibition after 72 hrs by CellTiter-Glo or CCK-8 assay; format: cell-based; in short: as §1
Tyrosine-protein kinase ABL1 (Homo sapiens), sequence (P00519 whole entry, the tested form may be a part): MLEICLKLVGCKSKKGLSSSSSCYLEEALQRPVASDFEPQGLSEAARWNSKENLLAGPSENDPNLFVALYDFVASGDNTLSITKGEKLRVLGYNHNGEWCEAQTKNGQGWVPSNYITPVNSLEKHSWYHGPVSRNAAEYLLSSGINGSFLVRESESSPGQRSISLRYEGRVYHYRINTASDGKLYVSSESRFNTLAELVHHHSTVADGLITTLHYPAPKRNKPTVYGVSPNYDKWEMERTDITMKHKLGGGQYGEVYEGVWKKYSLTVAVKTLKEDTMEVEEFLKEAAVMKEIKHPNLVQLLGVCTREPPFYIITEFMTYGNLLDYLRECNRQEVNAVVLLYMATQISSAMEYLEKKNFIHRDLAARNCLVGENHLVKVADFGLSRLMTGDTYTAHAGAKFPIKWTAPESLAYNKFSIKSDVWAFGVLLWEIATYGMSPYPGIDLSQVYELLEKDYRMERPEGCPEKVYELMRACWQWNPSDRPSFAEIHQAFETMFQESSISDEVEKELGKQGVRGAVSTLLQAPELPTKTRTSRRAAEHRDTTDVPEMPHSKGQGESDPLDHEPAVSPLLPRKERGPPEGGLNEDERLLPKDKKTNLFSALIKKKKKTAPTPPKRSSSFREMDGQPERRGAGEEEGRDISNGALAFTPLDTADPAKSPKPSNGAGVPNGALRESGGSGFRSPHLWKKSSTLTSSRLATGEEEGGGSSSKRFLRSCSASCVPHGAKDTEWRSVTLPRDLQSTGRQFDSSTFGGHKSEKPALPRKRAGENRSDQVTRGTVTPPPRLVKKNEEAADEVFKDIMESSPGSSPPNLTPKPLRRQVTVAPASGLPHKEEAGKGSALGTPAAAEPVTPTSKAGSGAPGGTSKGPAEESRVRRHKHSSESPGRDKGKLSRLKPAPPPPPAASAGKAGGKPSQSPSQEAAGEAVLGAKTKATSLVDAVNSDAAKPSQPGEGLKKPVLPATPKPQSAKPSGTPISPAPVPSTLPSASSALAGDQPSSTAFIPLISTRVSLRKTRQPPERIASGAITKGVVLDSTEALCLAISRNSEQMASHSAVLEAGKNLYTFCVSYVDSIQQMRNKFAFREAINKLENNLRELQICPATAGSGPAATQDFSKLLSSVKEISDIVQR

[4] = target: Platelet-derived growth factor receptor alpha (Homo sapiens) (UniProt P16234); assay: Inhibition of recombinant TEL-fused PDGFR-alpha (unknown origin) expressed in mouse BAF3 cells assessed as growth inhibition after 72 hrs by CellTiter-Glo or CCK-8 assay; format: cell-based; in short: as §1
Platelet-derived growth factor receptor alpha (Homo sapiens), sequence (P16234 whole entry, the tested form may be a part): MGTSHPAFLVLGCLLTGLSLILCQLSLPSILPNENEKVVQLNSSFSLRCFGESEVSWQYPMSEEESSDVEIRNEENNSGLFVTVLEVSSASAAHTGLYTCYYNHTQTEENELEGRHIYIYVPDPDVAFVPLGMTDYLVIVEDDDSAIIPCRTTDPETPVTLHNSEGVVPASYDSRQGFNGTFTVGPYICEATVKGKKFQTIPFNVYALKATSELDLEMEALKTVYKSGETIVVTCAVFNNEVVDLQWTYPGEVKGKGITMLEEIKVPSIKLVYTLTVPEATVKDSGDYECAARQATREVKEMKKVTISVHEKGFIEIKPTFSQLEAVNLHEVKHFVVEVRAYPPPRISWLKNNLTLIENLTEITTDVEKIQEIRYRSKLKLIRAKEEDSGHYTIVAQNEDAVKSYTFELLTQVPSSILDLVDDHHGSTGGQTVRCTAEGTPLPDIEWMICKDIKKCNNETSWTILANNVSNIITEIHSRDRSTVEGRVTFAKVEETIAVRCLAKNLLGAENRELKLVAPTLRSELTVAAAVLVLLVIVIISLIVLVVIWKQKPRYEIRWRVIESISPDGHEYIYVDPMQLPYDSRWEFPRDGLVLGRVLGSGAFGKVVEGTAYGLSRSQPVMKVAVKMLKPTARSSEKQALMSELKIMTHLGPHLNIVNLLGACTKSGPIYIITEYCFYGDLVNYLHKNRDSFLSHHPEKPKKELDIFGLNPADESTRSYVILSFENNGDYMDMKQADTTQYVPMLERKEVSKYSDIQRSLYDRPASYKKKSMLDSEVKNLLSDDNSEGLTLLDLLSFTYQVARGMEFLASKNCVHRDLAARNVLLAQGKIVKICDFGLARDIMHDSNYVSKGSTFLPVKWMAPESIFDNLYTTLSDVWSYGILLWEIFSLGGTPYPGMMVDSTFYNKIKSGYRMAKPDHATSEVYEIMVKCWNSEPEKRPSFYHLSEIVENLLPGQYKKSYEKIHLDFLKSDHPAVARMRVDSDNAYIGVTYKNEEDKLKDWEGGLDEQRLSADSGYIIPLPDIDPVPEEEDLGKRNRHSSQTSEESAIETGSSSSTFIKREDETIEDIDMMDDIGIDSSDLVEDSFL

[5] = target: Platelet-derived growth factor receptor beta (Homo sapiens) (UniProt P09619); assay: Inhibition of recombinant TEL-fused PDGFR-beta (unknown origin) expressed in mouse BAF3 cells assessed as growth inhibition after 72 hrs by CellTiter-Glo or CCK-8 assay; format: cell-based; in short: as §1
[6] = target: Receptor-type tyrosine-protein kinase FLT3 (Homo sapiens) (UniProt P36888); assay: Inhibition of recombinant TEL-fused FLT3 (unknown origin) expressed in mouse BAF3 cells assessed as growth inhibition after 72 hrs by CellTiter-Glo or CCK-8 assay; format: cell-based; in short: as §1
[7] = target: Epidermal growth factor receptor (Homo sapiens) (UniProt P00533); assay: Inhibition of recombinant TEL-fused EGFR (unknown origin) expressed in mouse BAF3 cells assessed as growth inhibition after 72 hrs by CellTiter-Glo or CCK-8 assay; format: cell-based; in short: as §1
Epidermal growth factor receptor (Homo sapiens), sequence (P00533 whole entry, the tested form may be a part): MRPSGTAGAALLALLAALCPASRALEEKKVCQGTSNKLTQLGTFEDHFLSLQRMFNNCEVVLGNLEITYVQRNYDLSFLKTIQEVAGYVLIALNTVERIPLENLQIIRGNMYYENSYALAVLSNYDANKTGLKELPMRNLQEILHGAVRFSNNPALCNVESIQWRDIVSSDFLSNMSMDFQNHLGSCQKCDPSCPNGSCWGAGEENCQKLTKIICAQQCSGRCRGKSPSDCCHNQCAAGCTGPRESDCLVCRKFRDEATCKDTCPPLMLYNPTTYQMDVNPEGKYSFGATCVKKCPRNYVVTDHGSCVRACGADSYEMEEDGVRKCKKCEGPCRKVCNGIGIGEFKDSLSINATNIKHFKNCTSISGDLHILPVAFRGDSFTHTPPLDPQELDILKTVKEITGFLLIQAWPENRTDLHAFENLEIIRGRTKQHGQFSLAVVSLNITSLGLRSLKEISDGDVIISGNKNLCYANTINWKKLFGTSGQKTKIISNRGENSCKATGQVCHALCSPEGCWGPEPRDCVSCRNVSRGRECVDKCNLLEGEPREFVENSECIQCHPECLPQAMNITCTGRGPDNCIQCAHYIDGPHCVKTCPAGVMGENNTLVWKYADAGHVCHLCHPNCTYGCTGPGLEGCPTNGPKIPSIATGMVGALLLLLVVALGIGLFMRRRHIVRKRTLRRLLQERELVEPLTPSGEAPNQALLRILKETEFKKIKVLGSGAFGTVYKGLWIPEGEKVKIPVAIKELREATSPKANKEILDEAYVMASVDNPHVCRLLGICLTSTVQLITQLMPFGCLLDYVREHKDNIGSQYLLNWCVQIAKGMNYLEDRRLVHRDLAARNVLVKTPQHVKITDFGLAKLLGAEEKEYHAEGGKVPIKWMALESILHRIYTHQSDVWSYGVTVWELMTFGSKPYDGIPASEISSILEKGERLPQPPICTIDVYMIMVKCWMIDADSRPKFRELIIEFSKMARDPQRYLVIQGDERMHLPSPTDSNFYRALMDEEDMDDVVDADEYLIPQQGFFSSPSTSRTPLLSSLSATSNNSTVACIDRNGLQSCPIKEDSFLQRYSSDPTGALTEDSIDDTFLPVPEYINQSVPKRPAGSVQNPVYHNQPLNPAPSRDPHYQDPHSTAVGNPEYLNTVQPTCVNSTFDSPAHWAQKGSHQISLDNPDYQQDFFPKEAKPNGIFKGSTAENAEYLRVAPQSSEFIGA

[8] = target: T1, Tyrosine-protein kinase JAK3 (Homo sapiens) (UniProt P52333); assay: Inhibition of recombinant TEL-fused JAK3 (unknown origin) expressed in mouse BAF3 cells assessed as growth inhibition after 72 hrs by CellTiter-Glo or CCK-8 assay; format: cell-based; in short: as §1
T1 sequence (whole entry): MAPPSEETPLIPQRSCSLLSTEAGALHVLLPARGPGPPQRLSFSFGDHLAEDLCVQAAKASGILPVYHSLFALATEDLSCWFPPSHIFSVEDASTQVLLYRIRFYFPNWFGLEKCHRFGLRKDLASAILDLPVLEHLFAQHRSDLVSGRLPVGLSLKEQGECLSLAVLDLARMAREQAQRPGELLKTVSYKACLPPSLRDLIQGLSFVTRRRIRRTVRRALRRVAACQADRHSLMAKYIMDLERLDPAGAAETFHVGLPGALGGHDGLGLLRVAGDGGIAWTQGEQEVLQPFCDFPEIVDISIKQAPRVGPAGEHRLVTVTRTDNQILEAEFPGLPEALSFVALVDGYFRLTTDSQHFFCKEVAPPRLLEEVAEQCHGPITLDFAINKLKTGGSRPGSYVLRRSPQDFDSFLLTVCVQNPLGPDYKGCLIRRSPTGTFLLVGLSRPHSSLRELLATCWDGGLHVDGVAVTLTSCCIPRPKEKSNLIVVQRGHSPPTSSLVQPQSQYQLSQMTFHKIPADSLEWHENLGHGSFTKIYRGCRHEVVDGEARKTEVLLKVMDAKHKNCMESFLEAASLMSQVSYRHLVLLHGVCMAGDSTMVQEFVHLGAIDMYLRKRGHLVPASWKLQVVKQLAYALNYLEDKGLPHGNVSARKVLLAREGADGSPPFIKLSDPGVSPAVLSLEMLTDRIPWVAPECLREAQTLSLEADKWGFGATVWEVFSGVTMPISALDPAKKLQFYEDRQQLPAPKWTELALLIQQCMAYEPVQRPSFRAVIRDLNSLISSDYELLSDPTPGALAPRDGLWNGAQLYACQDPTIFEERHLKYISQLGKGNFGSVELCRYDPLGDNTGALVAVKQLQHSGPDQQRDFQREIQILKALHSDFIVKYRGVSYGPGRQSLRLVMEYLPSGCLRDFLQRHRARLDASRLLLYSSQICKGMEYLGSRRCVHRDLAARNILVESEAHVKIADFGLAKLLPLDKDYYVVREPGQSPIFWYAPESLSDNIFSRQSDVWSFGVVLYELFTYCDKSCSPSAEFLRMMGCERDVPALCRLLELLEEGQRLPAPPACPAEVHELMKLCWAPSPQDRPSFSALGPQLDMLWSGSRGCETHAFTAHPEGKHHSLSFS

[9] = target: Tyrosine-protein kinase Blk (Homo sapiens) (UniProt P51451); assay: Inhibition of recombinant TEL-fused BLK (unknown origin) expressed in mouse BAF3 cells assessed as growth inhibition after 72 hrs by CellTiter-Glo or CCK-8 assay; format: cell-based; in short: as §1
Tyrosine-protein kinase Blk (Homo sapiens), sequence (P51451 2-505 limits assumed): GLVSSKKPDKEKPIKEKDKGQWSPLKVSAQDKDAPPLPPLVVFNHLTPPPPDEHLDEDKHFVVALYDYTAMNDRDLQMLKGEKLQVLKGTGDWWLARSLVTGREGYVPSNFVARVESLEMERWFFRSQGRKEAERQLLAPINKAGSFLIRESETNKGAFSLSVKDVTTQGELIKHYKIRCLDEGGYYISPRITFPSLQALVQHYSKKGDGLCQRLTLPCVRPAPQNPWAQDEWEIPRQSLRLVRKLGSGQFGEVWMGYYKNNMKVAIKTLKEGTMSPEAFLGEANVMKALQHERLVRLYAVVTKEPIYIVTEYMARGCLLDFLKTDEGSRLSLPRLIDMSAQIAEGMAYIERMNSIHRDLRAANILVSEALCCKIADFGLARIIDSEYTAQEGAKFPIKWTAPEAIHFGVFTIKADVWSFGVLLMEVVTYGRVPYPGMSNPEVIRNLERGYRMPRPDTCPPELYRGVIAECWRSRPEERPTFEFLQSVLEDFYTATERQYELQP

[10] = target: T2, Cytoplasmic tyrosine-protein kinase BMX (Homo sapiens) (UniProt P51813)
T2 sequence (whole entry): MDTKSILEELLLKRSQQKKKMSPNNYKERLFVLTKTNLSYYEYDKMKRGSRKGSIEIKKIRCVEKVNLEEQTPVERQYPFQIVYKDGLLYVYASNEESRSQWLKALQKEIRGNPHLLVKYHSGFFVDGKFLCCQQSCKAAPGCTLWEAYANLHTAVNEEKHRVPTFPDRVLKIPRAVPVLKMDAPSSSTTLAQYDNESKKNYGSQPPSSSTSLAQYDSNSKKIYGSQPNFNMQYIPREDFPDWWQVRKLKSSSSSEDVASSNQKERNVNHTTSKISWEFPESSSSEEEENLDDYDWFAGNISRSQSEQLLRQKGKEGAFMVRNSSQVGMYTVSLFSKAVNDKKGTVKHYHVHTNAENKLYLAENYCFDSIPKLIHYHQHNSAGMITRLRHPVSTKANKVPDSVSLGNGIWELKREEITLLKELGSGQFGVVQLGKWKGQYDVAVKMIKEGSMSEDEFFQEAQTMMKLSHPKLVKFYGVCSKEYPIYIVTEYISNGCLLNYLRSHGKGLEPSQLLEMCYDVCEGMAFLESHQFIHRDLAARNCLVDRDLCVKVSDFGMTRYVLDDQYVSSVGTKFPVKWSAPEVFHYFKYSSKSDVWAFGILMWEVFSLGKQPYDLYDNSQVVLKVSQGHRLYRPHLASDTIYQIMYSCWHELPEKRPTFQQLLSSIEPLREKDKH

[11] = target: Tyrosine-protein kinase BTK (Homo sapiens, UniProt Q06187); assay: Inhibition of full-length recombinant human His-tagged BTK expressed in baculovirus expression system using Poly(4:1 Glu, Tyr) as substrate after 1 hr by ADP-Glo kinase assay
[12] = target: Mitogen-activated protein kinase 14 (Homo sapiens, UniProt Q16539); assay: Inhibition of full-length recombinant human GST-tagged p38alpha expressed in Escherichia coli by Z'-LYTE assay
[13] = target: Epithelial discoidin domain-containing receptor 1 (Homo sapiens, UniProt Q08345); assay: Inhibition of human GST-tagged DDR1 catalytic domain expressed in baculovirus expression system by LanthaScreen assay

SMILES | GI50 at 72 h [1] | GI50 [2] | GI50 [3] | GI50 [4] | GI50 [5] | GI50 [6] | GI50 [7] | GI50 [8] | GI50 [9] | GI50 [10] | IC50 [11] | IC50 [12] | IC50 [13]
C=CC(=O)Nc1cc(Nc2ncc(C(=O)Nc3cc(NC(=O)c4cccc(C(F)(F)F)c4)ccc3C)c(NC)n2)ccc1C | > 10000 nM | 380 nM | 118 nM | 99 nM | 130 nM | > 10000 nM | > 10000 nM | > 10000 nM | 5900 nM | 13 nM | – | – | –
CCC(=O)Nc1cc(Nc2ncc(C(=O)Nc3cc(NC(=O)c4cccc(C(F)(F)F)c4)ccc3C)c(NC)n2)ccc1C | > 10000 nM | 170 nM | 44 nM | 45 nM | 59 nM | 8600 nM | > 10000 nM | 8300 nM | 6500 nM | 85 nM | – | – | –
CCC(=O)Nc1cc(Nc2ncc(C(=O)Nc3cc(NC(=O)c4cc(OC)c(OC)c(OC)c4)ccc3C)c(NC)n2)ccc1C | > 10000 nM | 2800 nM | 2510 nM | 370 nM | 790 nM | > 10000 nM | > 10000 nM | > 10000 nM | – | 610 nM | > 10000 nM | 89 nM | 212 nM
